Molecules are shown by their SMILES. In brackets after ≈: the same amount, converted by molar mass. Some results are limits rather than exact numbers.

The subject of one assay is Enterococcus faecalis. Description: Minimum inhibitory concentration was evaluated in vitro against Enterococcus faecalis MGH-2. It counts as functional. Particulars: Enterococcus faecalis; read-out: MIC. The method in brief: (§1)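 Standard microtitration broth assay against a panel of 10 Gram-positive and Gram-negative organisms. MIC read in µg/mL and averaged over multiple experiments.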

Another assay concerns Pseudomonas aeruginosa. In words: Minimum inhibitory concentration was evaluated in vitro against Pseudomonas aeruginosa UI-18. It counts as functional. Particulars: Pseudomonas aeruginosa; read-out: MIC. The essentials: as §1
Assay [1] relates to Streptococcus pyogenes. In words: Minimum inhibitory concentration was evaluated in vitro against Streptococcus pyogenes C 203. It counts as functional. The settings on record: Streptococcus pyogenes; read-out: MIC. The method in brief: as §1
The nature of assay [2]: Clonogenic cytotoxicity against hamster V-79 cells. It counts as functional, Cricetulus griseus, V79. The essentials:
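Chinese hamster V-79 cells grown overnight, then drug-treated for 3 h at 37 °C. Medium is replaced with fresh medium and cells are incubated 5 days to allow colony formation. IC50 (µg/mL) is the concentration inhibiting colony formation by 50% relative to control.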

Assay [3] deals with Streptococcus pyogenes. Description: Compounds were evaluated in vivo for antibacterial activity for mouse protection against Streptococcus pyogenes C 203 after oral administration. Particulars: Streptococcus pyogenes, C 203, po; read-out: PD50. The class given is functional.
A further assay has as its system Enterobacter cloacae. Description: Minimum inhibitory concentration in vitro against Enterobacter cloacae MA 2646. Particulars: Enterobacter cloacae; read-out: MIC. The class given is functional.
The subject of the next assay is Streptococcus pneumoniae. In words: Minimum inhibitory concentration was evaluated in vitro against Streptococcus pneumoniae SV-1. The class given is functional. Particulars: Streptococcus pneumoniae; read-out: MIC. The essentials: as §1
For assay [4], the system named is Escherichia coli. In words: Antibacterial activity against Escherichia coli Vogel after subcutaneous administration in mouse. Particulars: Escherichia coli, sc; read-out: PD50. It counts as functional.
The subject of another assay is Klebsiella pneumoniae. In words: Minimum inhibitory concentration was evaluated in vitro against Klebsiella pneumoniae MGH2. The class given is functional. The settings on record: Klebsiella pneumoniae; read-out: MIC. The method in brief: as §1
Assay [5] deals with Staphylococcus aureus. In words: Minimum inhibitory concentration was evaluated in vitro against Staphylococcus aureus H 228. It counts as functional. The settings on record: Staphylococcus aureus; read-out: MIC. The essentials:
as §1

For assay [6], the system named is Staphylococcus aureus. In words: Minimum inhibitory concentration was evaluated in vitro against Staphylococcus aureus UC 76. It counts as functional. The settings on record: Staphylococcus aureus; read-out: MIC. The method in brief: as §1
For another assay, the system named is Providencia rettgeri. Description: Minimum inhibitory concentration was evaluated in vitro against Providencia rettgeri M1771. The class given is functional. Particulars: Providencia rettgeri; read-out: MIC. The essentials:
as §1

The test system of assay [7] is Escherichia coli. In words: Antibacterial activity against Escherichia coli Vogel after oral administration in mouse. It counts as functional. Particulars: for ED50: Escherichia coli, po, read-out: PD50.
Assay [8] deals with Streptococcus pyogenes. Description: Antibacterial activity measured as mouse protection against Streptococcus pyogenes C 203 after subcutaneous administration. The settings on record: Streptococcus pyogenes, C 203, sc; read-out: PD50. It counts as functional.
In assay [9] the test system is Escherichia coli. In words: Antibacterial activity in vitro against Escherichia coli Vogel. The class given is functional. Particulars: Escherichia coli; read-out: MIC. The method in brief:
as §1

The next assay is filed under the species Mus musculus. In words: Compounds were evaluated for phototoxicity no-effect dose in mouse. It counts as functional. The essentials:
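Depilated female CD-1 mice, five per dose plus controls. Animals are dosed orally and then exposed daily to UV-A (320–400 nm) for 3 h, for up to 4 days or until a definite positive response. Redness or erythema relative to controls, read 24 h after irradiation, counts as positive. Reported as the highest dose with no effect (mg/kg).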

As for `CCN[C@H](C)[C@@H]1CCN(c2nc3c(cc2F)c(=O)c(C(=O)O)cn3C2CC2)C1`, the MIC (commonly the smallest concentration in the dilution series that meets the test's criterion for growth inhibition) was 0.05 µg/mL (≈ 0.129 µM) in the assay on Enterococcus faecalis; 1.6 µg/mL (≈ 4.12 µM) in the assay on Pseudomonas aeruginosa; 0.05 µg/mL (≈ 0.129 µM) in the assay on Streptococcus pyogenes [1]; 0.4 µg/mL (≈ 1.03 µM) in the assay with Enterobacter cloacae; 0.025 µg/mL (≈ 0.0644 µM) in the assay on Streptococcus pneumoniae; 0.2 µg/mL (≈ 0.515 µM) in the assay with Klebsiella pneumoniae. The MIC in the assay with Staphylococcus aureus [5] stood at 0.05 µg/mL (≈ 0.129 µM); with Staphylococcus aureus [6], 0.025 µg/mL (≈ 0.0644 µM); in the assay on Providencia rettgeri it was 1.6 µg/mL (≈ 4.12 µM); in the assay on Escherichia coli [9], 0.1 µg/mL (≈ 0.257 µM). Also, the Cytotoxicity in assay [2] stood at 87 µg/mL. In addition, the ED50 in the assay with Streptococcus pyogenes [3] was 6 mg/kg; with Escherichia coli [4] it was 6 mg/kg; in the assay with Escherichia coli [7] it was 7 mg/kg; in the assay on Streptococcus pyogenes [8], 4 mg/kg.

Take `CCN[C@H](C)[C@H]1CCN(c2c(F)c(N)c3c(=O)c(C(=O)O)cn(C4CC4)c3c2F)C1` (racemic): the MIC with Enterococcus faecalis worked out at 0.013 µg/mL (≈ 0.0309 µM); with Pseudomonas aeruginosa it was 0.8 µg/mL (≈ 1.9 µM); with Streptococcus pyogenes [1], 0.003 µg/mL (≈ 0.00714 µM); with Enterobacter cloacae, 0.025 µg/mL (≈ 0.0595 µM); in the assay with Streptococcus pneumoniae it was 0.003 µg/mL (≈ 0.00714 µM); in the assay with Klebsiella pneumoniae, 0.05 µg/mL (≈ 0.119 µM). Moreover, the MIC in the assay with Staphylococcus aureus [5] stood at 0.003 µg/mL (≈ 0.00714 µM); with Staphylococcus aureus [6], 0.003 µg/mL (≈ 0.00714 µM); in the assay with Providencia rettgeri, 0.1 µg/mL (≈ 0.238 µM); in the assay on Escherichia coli [9], 0.025 µg/mL (≈ 0.0595 µM). The Cytotoxicity in assay [2] was found to be 42 µg/mL. In addition, the ED50 was 0.3 mg/kg in the assay with Streptococcus pyogenes [3], 1 mg/kg in the assay with Escherichia coli [4], 2 mg/kg in the assay with Escherichia coli [7] and 0.3 mg/kg in the assay with Streptococcus pyogenes [8].

As to `CCn1cc(C(=O)O)c(=O)c2cc(F)c(N3CCC(C(C)N)C3)c(OC)c21` (racemic), the MIC amounted to 0.006 µg/mL (≈ 0.0159 µM) in the assay with Enterococcus faecalis; 0.8 µg/mL (≈ 2.12 µM) in the assay on Pseudomonas aeruginosa; 0.003 µg/mL (≈ 0.00795 µM) in the assay with Streptococcus pyogenes [1]; 0.1 µg/mL (≈ 0.265 µM) in the assay on Enterobacter cloacae; 0.003 µg/mL (≈ 0.00795 µM) with Streptococcus pneumoniae; 0.1 µg/mL (≈ 0.265 µM) with Klebsiella pneumoniae. The MIC was 0.006 µg/mL (≈ 0.0159 µM) in the assay on Staphylococcus aureus [5], 0.003 µg/mL (≈ 0.00795 µM) with Staphylococcus aureus [6], 0.1 µg/mL (≈ 0.265 µM) in the assay on Providencia rettgeri and 0.05 µg/mL (≈ 0.132 µM) in the assay on Escherichia coli [9]. The compound also registered a Cytotoxicity in assay [2] of 19 µg/mL. The ED50 with Streptococcus pyogenes [3] is 3 mg/kg; in the assay on Escherichia coli [4] it was 3 mg/kg; with Escherichia coli [7], 9 mg/kg; in the assay with Streptococcus pyogenes [8], 0.2 mg/kg.

Regarding `COc1c(N2CC[C@@H]([C@@H](C)N)C2)c(F)cc2c(=O)c(C(=O)O)cn(C3CC3)c12`, the MIC with Enterococcus faecalis came to 0.025 µg/mL (≈ 0.0642 µM); in the assay on Pseudomonas aeruginosa it was 0.8 µg/mL (≈ 2.05 µM); in the assay on Streptococcus pyogenes [1], 0.013 µg/mL (≈ 0.0334 µM); in the assay on Enterobacter cloacae, 0.05 µg/mL (≈ 0.128 µM); with Streptococcus pneumoniae, 0.013 µg/mL (≈ 0.0334 µM); in the assay on Klebsiella pneumoniae, 0.1 µg/mL (≈ 0.257 µM). The MIC amounted to 0.025 µg/mL (≈ 0.0642 µM) with Staphylococcus aureus [5], 0.003 µg/mL (≈ 0.0077 µM) in the assay with Staphylococcus aureus [6], 0.2 µg/mL (≈ 0.514 µM) with Providencia rettgeri and 0.05 µg/mL (≈ 0.128 µM) with Escherichia coli [9]. The same compound returned a Cytotoxicity in [2] of 41 µg/mL. Further, the ED50 with Streptococcus pyogenes [3] amounted to 6 mg/kg; in the assay on Streptococcus pyogenes [8], 1 mg/kg.

With `C[C@@H](N)[C@@H]1CCN(c2c(F)c(N)c3c(=O)c(C(=O)O)cn(C4CC4)c3c2F)C1`, the MIC was found to be 0.006 µg/mL (≈ 0.0153 µM) in the assay with Enterococcus faecalis; 0.4 µg/mL (≈ 1.02 µM) in the assay on Pseudomonas aeruginosa; 0.006 µg/mL (≈ 0.0153 µM) in the assay with Streptococcus pyogenes [1]; 0.025 µg/mL (≈ 0.0637 µM) in the assay on Enterobacter cloacae; 0.006 µg/mL (≈ 0.0153 µM) in the assay on Streptococcus pneumoniae; 0.025 µg/mL (≈ 0.0637 µM) in the assay on Klebsiella pneumoniae. In addition, the MIC in the assay on Staphylococcus aureus [5] came to 0.003 µg/mL (≈ 0.00765 µM); with Staphylococcus aureus [6] it was 0.003 µg/mL (≈ 0.00765 µM); in the assay on Providencia rettgeri, 0.05 µg/mL (≈ 0.127 µM); in the assay with Escherichia coli [9], 0.025 µg/mL (≈ 0.0637 µM). This compound also came in with a Cytotoxicity in assay [2] of under 7.8 µg/mL. Further, the ED50 in the assay with Streptococcus pyogenes [3] came out at 2 mg/kg; in the assay on Escherichia coli [4], 0.7 mg/kg; in the assay with Streptococcus pyogenes [8] it was 0.2 mg/kg. The compound also showed a PD50 in the assay on Escherichia coli [7] of 4 mg/kg.

In the case of `NC1CCN(c2c(F)cc3c(=O)c(C(=O)O)cn(C4CC4)c3c2C(F)(F)F)C1` (stereo not given), the Cytotoxicity in [2] amounted to 250 µg/mL. The compound also registered a Dose in the assay listed under Mus musculus of over 100 mg/kg. For the same compound, the MIC in the assay with Enterobacter cloacae is 0.1 µg/mL (≈ 0.25 µM); with Staphylococcus aureus [5], 0.2 µg/mL (≈ 0.501 µM); with Escherichia coli [9], 0.1 µg/mL (≈ 0.25 µM). Besides, the ED50 turned out to be 1 mg/kg in the assay on Escherichia coli [4], 3 mg/kg with Escherichia coli [7] and 22 mg/kg in the assay on Streptococcus pyogenes [8].

Take `CCn1cc(C(=O)O)c(=O)c2cc(F)c(N3CCC(C(C)NC)C3)c(OC)c21` (racemic): the MIC with Enterococcus faecalis is 0.025 µg/mL (≈ 0.0639 µM); in the assay on Pseudomonas aeruginosa it was 1.6 µg/mL (≈ 4.09 µM); with Streptococcus pyogenes [1] it was 0.013 µg/mL (≈ 0.0332 µM); in the assay with Enterobacter cloacae, 0.8 µg/mL (≈ 2.04 µM); in the assay on Streptococcus pneumoniae, 0.013 µg/mL (≈ 0.0332 µM); with Klebsiella pneumoniae, 0.2 µg/mL (≈ 0.511 µM). For the same compound, the MIC in the assay with Staphylococcus aureus [5] is 0.025 µg/mL (≈ 0.0639 µM); in the assay with Staphylococcus aureus [6] it was 0.003 µg/mL (≈ 0.00766 µM); with Providencia rettgeri, 0.4 µg/mL (≈ 1.02 µM); with Escherichia coli [9] it was 0.2 µg/mL (≈ 0.511 µM). The ED50 with Streptococcus pyogenes [3] is 2 mg/kg; in the assay with Escherichia coli [4], 4 mg/kg; in the assay on Escherichia coli [7], 22 mg/kg; in the assay with Streptococcus pyogenes [8] it was 0.3 mg/kg.

For the origin of these results see ChEMBL document CHEMBL1126988, “Quinolone antibacterials containing the new 7-[3-(1-aminoethyl)-1- pyrrolidinyl] side chain: the effects of the 1-aminoethyl moiety and its stereochemical configurations on potency and in vivo efficacy” (J Med Chem, 1993).
